The results in this text go back to PMC3983359 (Journal of Medicinal Chemistry, 2014).

Each structure is given as a SMILES string. Entries after “also recorded” stand apart in the source; their conditions may differ. Counter-ions that a name gives are not always drawn. Some results are limits rather than exact numbers.

One data set relates to HepG2 cells. Put plainly: HepG2 cytotoxicity counterscreen. The class given is cell-based, human. As to conditions: cellular ATP content, CellTiter-Glo, 48 hr.
The target of another data set is T1, human PPTase (Homo sapiens, UniProt Q9NRN7).
T1 sequence (Q9NRN7 1-309): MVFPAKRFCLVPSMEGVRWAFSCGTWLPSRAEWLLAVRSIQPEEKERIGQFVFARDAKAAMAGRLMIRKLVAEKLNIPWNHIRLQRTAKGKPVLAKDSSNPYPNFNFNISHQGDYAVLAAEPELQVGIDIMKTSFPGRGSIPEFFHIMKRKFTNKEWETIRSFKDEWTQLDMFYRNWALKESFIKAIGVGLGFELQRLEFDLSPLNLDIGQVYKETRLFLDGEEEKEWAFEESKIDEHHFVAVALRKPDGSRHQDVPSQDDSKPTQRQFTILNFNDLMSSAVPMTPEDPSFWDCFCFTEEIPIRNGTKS
Briefly: Gel-based PPTase assay with the human enzyme. It is filed as biochemical. The settings on record: concentrations up to 125 μM.

The test system of another data set is B. subtilis. Put plainly: MIC determination, broth dilution, B. subtilis. It is filed as cell-based, Bacillus subtilis. The settings on record: broth dilution, resazurin. The gist of the method:
(§1)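 Bacterial MIC followed NCCLS M07 broth microdilution. Test compound in DMSO (1 μL) added to 50 μL cation-adjusted Mueller Hinton II broth, then ~1 × 10^3 cfu from overnight liquid culture. Incubated at 30–37 °C for 16–20 h. MIC taken as the first well without visible growth. For imaging, 0.7% w/v resazurin (10 μL) added, then 4 h at 37 °C.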
In general terms: In broth dilution the organism is exposed to a series of concentrations in liquid medium.

In a further data set the test system is E. coli. Put plainly: MIC determination, broth dilution, E. coli. The class given is cell-based, Escherichia coli. As to conditions: E. coli K12 and BW25113. In a few lines: as §1
The test system of another data set is P. aeruginosa. Put plainly: MIC determination, broth dilution, P. aeruginosa. It is filed as cell-based, Pseudomonas aeruginosa. The settings on record: ATCC9028. In a few lines: as §1
In the next data set the test system is Candida albicans. Put plainly: MIC determination, broth dilution, fungi. It is filed as cell-based. As to conditions: C. albicans ATCC90028 and ATCC96901. The gist of the method:
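Fungal MIC followed NCCLS M27 broth microdilution against fluconazole-sensitive and fluconazole-resistant C. albicans strains. Inoculum was made by suspending 2-day-old colonies in RPMI 1640, ~1 × 10^3 cfu per well, with test compound in DMSO. Incubated at 30–37 °C for 48 h. MIC read visually as the first well without growth.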

The subject of the next data set is B. subtilis 168. Briefly: Membrane damage assessment. The class given is cell-based, Bacillus subtilis. The settings on record: 15 min incubation, up to 10-fold MIC, Syto9/propidium iodide. In a few lines:
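B. subtilis membrane integrity assessed by fluorescence microscopy with Syto9, which stains all cells, and propidium iodide, which enters only compromised cells. […] Stained cells were counted.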

In another data set the test system is E. coli JW0451 (ΔacrB). Briefly: Broth dilution with efflux-defective E. coli mutant. The class given is cell-based, Escherichia coli. In a few lines:
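Broth microdilution: test compound in DMSO (1 μL) added to 50 μL cation-adjusted Mueller Hinton II broth, then ~1 × 10^3 cfu inoculum from overnight culture. Incubated at 30–37 °C for 16–20 h. MIC scored visually as the first well without growth. Efflux-defective ΔacrB strain JW0451 tested alongside wild-type BW25113.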

The subject of another data set is E. coli BW25113. Put plainly: Checkerboard synergy experiment with PAβN. It is filed as cell-based, Escherichia coli. The settings on record: top concentrations tested. The gist of the method:
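Checkerboard broth dilution in E. coli BW25113 combining test compound with PAβN over concentration grids. Resazurin added (10 μL, 0.7% w/v) and incubated a further 4 h at 37 °C; purple wells scored as no metabolically active bacteria. At each test-compound concentration, the lowest PAβN concentration halting growth was recorded. FIC index was estimated as combined potency relative to the single components.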

The subject of data set [1] is S. aureus and B. subtilis. Briefly: Minimum bactericidal concentration determination. It is filed as cell-based.
Data set [2] can be described thus: Mouse liver microsome stability. It is filed as in vitro ADME. A general note: Liver microsomes are a subcellular fraction often used to study metabolism.
In the next data set the target is CYP2D6 (Homo sapiens, UniProt P10635). Put plainly: CYP2D6 inhibition. The class given is in vitro ADME. As to conditions: 2D6, 3 μM, substrate dextromethorphan.
Data set [3] can be described thus: PAMPA passive permeability. The class given is in vitro ADME. On the technique in general: In PAMPA a lipid-coated filter parts donor from acceptor wells.
The nature of data set [4]: Compound stability in aqueous media and buffers. It is filed as physicochemical. The settings on record: pH range 2–9, PBS and HEPES.
A short description of data set [5]: In vivo PK in male CD1 mice. Further details: species or system mouse.
The subject of another data set is clinical strains of MRSA. Put plainly: MIC against clinical strains of S. aureus. It is filed as cell-based, Staphylococcus aureus. As to conditions: all strains tested.
The subject of data set [6] is S. aureus BK2395 (PFGE USA500). Put plainly: Mouse model of S. aureus septicemia. It is filed as in vivo. The settings on record: 55 30 mpk, vancomycin 50 mpk; 4, 24, 48 hours post infection.

Sequence of CYP2D6 (P10635 whole entry): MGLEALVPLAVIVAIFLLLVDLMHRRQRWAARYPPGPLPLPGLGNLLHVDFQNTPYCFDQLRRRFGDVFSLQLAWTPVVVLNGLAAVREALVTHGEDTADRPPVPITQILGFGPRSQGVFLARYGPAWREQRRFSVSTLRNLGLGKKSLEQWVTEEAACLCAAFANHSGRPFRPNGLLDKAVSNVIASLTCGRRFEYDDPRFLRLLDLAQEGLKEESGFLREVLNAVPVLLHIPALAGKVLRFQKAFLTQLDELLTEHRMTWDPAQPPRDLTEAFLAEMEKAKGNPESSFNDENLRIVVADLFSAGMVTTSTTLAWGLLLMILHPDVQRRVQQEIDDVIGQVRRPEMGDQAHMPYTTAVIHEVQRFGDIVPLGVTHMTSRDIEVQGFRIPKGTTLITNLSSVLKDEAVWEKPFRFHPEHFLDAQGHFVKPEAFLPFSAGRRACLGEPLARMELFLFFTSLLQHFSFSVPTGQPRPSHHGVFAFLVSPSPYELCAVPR

The half-life is the time needed for the level to fall by half in the phase considered. Low values mean rapid decline, high ones slow decline. Take `COc1ccnc(NC(=S)N2CCN(c3ncc(C(F)(F)F)cc3Cl)CC2)c1` [Compound 55, 4-(3-Chloro-5-(trifluoromethyl)pyridin-2-yl)-N-(4-methoxypyridin-2-yl)piperazine-1-carbothioamide Trifluoroacetate]: the “cytotoxicity (HepG2), IC50” value in the data set on HepG2 cells is “inactive”. At human PPTase, the “inhibition of the human PPTase” value was “no inhibition; also recorded: null activity”. In the data set with B. subtilis, the “concentration inhibiting the growth of B. subtilis” value came to 1.7 µg/mL. Further, the “growth inhibition of E. coli” value with E. coli is given as “No growth inhibition”. In addition, the “growth inhibition of P. aeruginosa” value with P. aeruginosa is recorded as “No growth inhibition”. In addition, the “growth inhibition of fungal organisms” value in the data set with Candida albicans is given as “No growth inhibition”. Moreover, the “bacterial cell membrane integrity” value in the data set on B. subtilis 168 is “continued cellular viability”. Moreover, the “lowest concentration to which the ΔacrB strain is susceptible” value with E. coli JW0451 (ΔacrB) (E. coli JW0451, lesion in acrB locus) came to 12.5 µg/mL. Moreover, the “lowest concentration inhibiting bacterial growth (Figure 4B)” value in the data set with E. coli JW0451 (ΔacrB) (legend: disruption of tolC) was found to be 12 µM. Also, in the data set with E. coli BW25113, the “antibacterial activity of the single compound against BW25113” value is “neither compound alone was found to possess antibacterial activity”. In addition, the “type of antibacterial activity” value in [1] is given as “bactericidal activity”. In [2] (absence of NADPH cofactor, 1 h), the “microsomal stability without NADPH” value was “completely stable”. This compound showed a half-life in [2] (mouse, liver microsomes, microsomal stability (T1/2, min), mouse liver microsomes, with NADPH) of 49.5 min. In addition, the “CYP inh (3 μM) (%)” value at CYP2D6 is given as 25 (2D6) %. Moreover, in data set [3], the PAMPA is listed as 1122 × 10^–6 cm/s. For the same compound, the “degradation in aqueous media, buffers and mouse plasma” value in data set [4] is “no signs of degradation”. In data set [5] (iv 3 and ip 30 mg/kg, 24 h period), the adverse clinical observations result is “did not result in any adverse clinical observations”. The “time for which exposure exceeds the in vitro antibacterial MIC value” in data set [5] (total drug concentration) is “over 8 h”. In addition, the “spread of potencies over the panel of clinical isolates” value in the data set with clinical strains of MRSA is ≤ 3 fold. Further, the “survival in mouse sepsis model” value in [6] was “did not increase survival”.
